pIC50: −log10 of the molar value. Values joined by “and” are separate entries in the source; they are usually repeats but may differ in a detail not shown here. Equal values may be shown once. Read-outs that look alike come from different tables or passages of the source.
Experiments:
[1] = test system: relapsed CLL; details: cited from earlier work
[2] = test system: fMLP‐mediated basophil degranulation; assay: fMLP‐induced basophil degranulation; type: cell-based, human
[3] = Safety and tolerability, SAD study
[4] = test system: PMA‐induced T‐cell activation (PKC‐dependent); assay: T‐cell activation; type: cell-based, human; details: MAD, steady state after 10 once‐daily doses
[5] = SAD study: plasma and urine pharmacokinetics after a single oral dose; type: in vivo, human; details: for Ae0‐96 / fe0‐96: urine, mean (SD); for Tmax / half-life / Cmax / AUC(0-t): human, plasma
[6] = test system: PMA/PKC‐mediated pERK Y204; assay: PMA‐induced pERK Y204 in B cells, specificity control, whole blood; type: cell-based, human; details: SAD 200‐ and 300‐mg cohorts combined
[7] = test system: PMA‐induced pERK Y204; assay: Rat whole blood phospho‐flow: PMA‐induced pERK Y204; type: cell-based; details: 5 μM
[8] = test system: hind‐paw inflammation; details: rat CIA, p < 0.05, cited from earlier work
[9] = test system: LPS‐induced DC activation; assay: Dendritic cell activation by LPS; type: cell-based, human; details: in vitro; 1 μM in Figure 5C
Method in brief: (§1)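 Cells (0.5 × 10⁶/well) were preincubated 1 h with test compound, then stimulated overnight with 1 μg/mL LPS or antibody-opsonized sheep RBCs. CD80/86 and MHCII were read by flow cytometry; values are % of vehicle, n = 5.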

[10] = test system: ZAP70; details: read-out: ZAP70 IC50; purified kinase assay; cited from earlier work
[11] = type: in vivo, human; details: for Fluctuation / Ae0‐24 / fe0‐24 / t1/2 / Cmax: mean (SD); for Ae0‐24 / fe0‐24: urine; for CL renal: urine and plasma
[12] = test system: BCR/LYN‐mediated pSYK Y352; assay: BCR signaling specificity control, pSYK Y352 in B cells, whole blood; type: cell-based, human
[13] = test system: opRBC‐induced (FcγR) neutrophil ROS generation; assay: Neutrophil oxidative burst induced by opRBC in whole blood in vitro; type: cell-based, human
[14] = test system: FcγR‐mediated DC activation; assay: Dendritic cell activation by opsonized sheep red blood cells; type: cell-based, human; details: immature DCs from healthy donors, in vitro
Method in brief: as §1

[15] = test system: PMA/PKC‐induced B‐cell activation; assay: PMA‐induced B‐cell activation; type: cell-based, human
[16] = Safety and tolerability, MAD study; type: in vivo, human
[17] = test system: CD3/CD28‐induced T‐cell activation (ZAP70‐dependent); assay: T‐cell activation; type: cell-based, human; details: MAD, steady state after 10 once‐daily doses
[18] = test system: DLBCL; details: phase 2 study in DLBCL; cited from earlier work
[19] = test system: serum levels of CCL3 and CCL4; details: cited from earlier work
[20] = MAD, all dose levels, data not shown
[21] = SAD 200‐ and 300‐mg cohorts combined

c1cn2cc(-c3ccc4cn[nH]c4c3)nc(Nc3ccc(N4CCOCC4)cc3)c2n1 [GS9973]
Duration of response ([1]; majority of responding patients): greater than 6 months | patients achieving decreased adenopathy ([1]; phase 2, relapsed CLL): 94.5% | patients having experienced a partial response ([1]; phase 2, relapsed CLL): 61.5%

CC(=O)O.NC(=O)c1cnc(N[C@@H]2CCCC[C@@H]2N)nc1Nc1cccc(-n2nccn2)c1 [PRT062607, 4‐((3‐(2H‐1,2,3‐triazol‐2‐yl)phenyl)amino)‐2‐(((1R,2S)‐2‐aminocyclohexyl)amino)pyrimidine‐5‐carboxamide acetate]
effect on fMLP stimulation (SYK‐independent) [2, 20]: no effect | inhibition of fMLP‐mediated basophil degranulation [2, 21]: No inhibition | overall safety and tolerability ([3]; SAD and MAD, entire range of doses): safe and well tolerated | serious adverse events ([3]; SAD, 3 to 400 mg): no serious adverse events | number of reported TEAEs ([3]; SAD, 200‐mg dose group): 15 | subject incidence of TEAEs ([3]; SAD, 200‐mg dose group): 67% | number of reported TEAEs ([3]; SAD, 300‐mg dose group): 7 | subject incidence of TEAEs ([3]; SAD, 300‐mg dose group): 67% | number of reported TEAEs ([3]; SAD, 400‐mg dose group): 3 | subject incidence of TEAEs ([3]; SAD, 400‐mg dose group): 17% | moderate intensity TEAEs (dizziness, headache, musculoskeletal pain) ([3]; SAD, all PRT062607 doses): 3 | subjects with abdominal pain ([3]; SAD, all PRT062607 doses): 3 subjects | subjects with diarrhea ([3]; SAD, all PRT062607 doses): 3 subjects | subjects with dizziness ([3]; SAD, all PRT062607 doses): 3 subjects | subjects with headache ([3]; SAD, all PRT062607 doses): 6 subjects | subjects with nausea ([3]; SAD, all PRT062607 doses): 3 subjects | subjects with rhinitis ([3]; SAD, all PRT062607 doses): 2 subjects | number of TEAEs ([3]; SAD, all subjects receiving PRT062607): 37 | subjects reporting TEAEs ([3]; SAD, all subjects receiving PRT062607 (17/42)): 40% | effect on PMA‐induced T‐cell activation [4]: no effect | Intersubject variability (%CV) of Cmax and AUClast ([5]; SAD, 6 out of 7 dose cohorts): < 40% | Ae0‐96 ([5]; SAD, single oral 30 mg): 0.4 (0.3) mg | fe0‐96 ([5]; SAD, single oral 30 mg): 1.5 (0.9) % | Ae0‐96 ([5]; SAD, single oral 100 mg): 2.4 (0.5) mg | fe0‐96 ([5]; SAD, single oral 100 mg): 2.4 (0.5) % | Ae0‐96 ([5]; SAD, single oral 200 mg): 4.3 (0.8) mg | fe0‐96 ([5]; SAD, single oral 200 mg): 2.2 (0.4) % | Ae0‐96 ([5]; SAD, single oral 300 mg): 7.0 (2.0) mg | fe0‐96 ([5]; SAD, single oral 300 mg): 2.3 (0.7) % | Ae0‐96 ([5]; SAD, single oral 400 mg): 20.2 (14.3) mg | fe0‐96 ([5]; SAD, single oral 400 mg): 5.1 (3.6) % | Tmax ([5]; oral): 1 to 4 h | half-life ([5]; oral): 57 to 94 h | Cmax ([5]; po, 3 mg): 1.5 ng/mL | Tmax ([5]; po, 3 mg): 1 h | AUC(0-t) ([5]; po, 10 mg): 150 ng·h/mL | Cmax ([5]; po, 10 mg): 10.5 ng/mL | Tmax ([5]; po, 10 mg): 1 h | half-life ([5]; po, 10 mg): 57.1 h | AUC(0-t) ([5]; po, 30 mg): 878 ng·h/mL | Cmax ([5]; po, 30 mg): 42.9 ng/mL | Tmax ([5]; po, 30 mg): 1 h | half-life ([5]; po, 30 mg): 56.7 h | AUC(0-t) ([5]; po, 100 mg): 5400 ng·h/mL | Cmax ([5]; po, 100 mg): 263 ng/mL | Tmax ([5]; po, 100 mg): 2 h | half-life ([5]; po, 100 mg): 69.8 h | AUC(0-t) ([5]; po, 200 mg): 13700 ng·h/mL | Cmax ([5]; po, 200 mg): 629 ng/mL | Tmax ([5]; po, 200 mg): 2 h | half-life ([5]; po, 200 mg): 77.2 h | AUC(0-t) ([5]; po, 300 mg): 11800 ng·h/mL | Cmax ([5]; po, 300 mg): 558 ng/mL | Tmax ([5]; po, 300 mg): 2.1 h | half-life ([5]; po, 300 mg): 93.8 h | AUC(0-t) ([5]; po, 400 mg): 22300 ng·h/mL | Cmax ([5]; po, 400 mg): 996 ng/mL | Tmax ([5]; po, 400 mg): 4 h | half-life ([5]; po, 400 mg): 65.1 h | inhibition of PMA‐mediated pERK Y204 [6]: No consistent inhibition | inhibition of PMA‐induced pERK Y204 [7]: inability | % inhibition hind paw inflammation ([8]; 10 mg/kg): 55% | % inhibition hind paw inflammation ([8]; 15 mg/kg): 90% | inhibition of LPS‐induced DC activation [9]: No inhibition | pIC50 [10]: 5.98 | Fluctuation ([11]; MAD day 10, 11 mg once daily): 90.7 (43.9) % | Tmax ([11]; MAD day 10, 11 mg once daily, median (min, max)): 1.5 (0.5, 2.0) Hours | Ae0‐24 ([11]; MAD day 10, 11 mg once daily): 0.4 (0.1) mg | fe0‐24 ([11]; MAD day 10, 11 mg once daily): 3.3 (1.3) % | Fluctuation ([11]; MAD day 10, 33 mg once daily): 88.0 (15.9) % | Tmax ([11]; MAD day 10, 33 mg once daily, median (min, max)): 1.5 (1.0, 2.1) Hours | Ae0‐24 ([11]; MAD day 10, 33 mg once daily): 1.3 (0.0) mg | fe0‐24 ([11]; MAD day 10, 33 mg once daily): 4.0 (0.1) % | Fluctuation ([11]; MAD day 10, 66 mg once daily): 98.8 (24.1) % | t1/2 ([11]; MAD day 10, 66 mg once daily): 61.3 Hours and 61.3 (10.2) Hours | Tmax ([11]; MAD day 10, 66 mg once daily, median (min, max)): 4.0 (2.0, 4.0) Hours | Ae0‐24 ([11]; MAD day 10, 66 mg once daily): 3.7 (0.6) mg | fe0‐24 ([11]; MAD day 10, 66 mg once daily): 5.6 (1.0) % | Fluctuation ([11]; MAD day 10, 110 mg once daily): 92.8 (30.7) % | t1/2 ([11]; MAD day 10, 110 mg once daily): 75.3 Hours and 75.3 (11.2) Hours | Tmax ([11]; MAD day 10, 110 mg once daily, median (min, max)): 3.0 (3.0, 6.0) Hours | Ae0‐24 ([11]; MAD day 10, 110 mg once daily): 6.96 (1.7) mg | fe0‐24 ([11]; MAD day 10, 110 mg once daily): 6.3 (1.5) % | intersubject variability (CV%) for exposure parameters ([11]; MAD steady state, all dose cohorts): ≤ 45% | steady state achieved ([11]; MAD, trough levels days 4, 7, 8, 9, 10): ≤ 7 days | Tmax ([11]; human, plasma, oral): 1.5 to 4 h | AUC ([11]; human, plasma, oral, 11 mg): 507 ng·h/mL | Cmax ([11]; human, plasma, oral, 11 mg, MAD day 10, 11 mg once daily): 32.6 ng/mL | AUC ([11]; human, plasma, oral, 33 mg): 1810 ng·h/mL | Cmax ([11]; human, plasma, oral, 33 mg, MAD day 10, 33 mg once daily): 118 ng/mL | AUC ([11]; human, plasma, oral, 66 mg): 4630 ng·h/mL | Cmax ([11]; human, plasma, oral, 66 mg, MAD day 10, 66 mg once daily): 317 ng/mL | AUC ([11]; human, plasma, oral, 110 mg): 8490 ng·h/mL | Cmax ([11]; human, plasma, oral, 110 mg, MAD day 10, 110 mg once daily): 557 ng/mL | CL renal ([11]; human, oral, 11 mg): 0.2 mL/min/kg | CL renal ([11]; human, oral, 33 mg): 0.2 mL/min/kg | CL renal ([11]; human, oral, 66 mg): 0.2 mL/min/kg | CL renal ([11]; human, oral, 110 mg): 0.2 mL/min/kg | inhibition of BCR‐mediated pSYK Y352 [12, 21]: No consistent inhibition | inhibition of LYN‐mediated pSYK ([12]; SAD study, versus plasma concentration): No concentration‐dependent inhibition | opRBC‐induced ROS formation, concentration‐dependent ([13]; replicate experiments, different donors): inhibited | opRBC‐induced ROS generation ([13]; whole blood pretreated with 4 μM): completely abrogated | effect on FcγR‐mediated (opRBC) DC activation, surface CD80/86 and MHCII [14]: inhibited | effect on PMA stimulation (SYK‐independent) [15, 20]: no effect | inhibition of PMA‐induced B‐cell activation [15, 21]: no inhibition | serious adverse events ([16]; 11 to 110 mg once daily for 10 days): no SAEs | AEs considered by the investigator related to the study drug ([16]; 71 of 96 AEs): 74% | number of AEs reported ([16]; all PRT062607 doses): 96 | subjects reporting AEs ([16]; all PRT062607 doses (13 subjects)): 54.2% | effect on CD3/CD28‐induced T‐cell activation [17]: no effect

COc1cc(Nc2ncc(F)c(Nc3ccc4c(n3)N(COP(=O)(O)O)C(=O)C(C)(C)O4)n2)cc(OC)c1OC [fostamatinib]
overall response rate [18]: 3%

C=CC(=O)N1CCC[C@@H](n2nc(-c3ccc(Oc4ccccc4)cc3)c3c(N)ncnc32)C1 [ibrutinib]
inhibition of serum CCL3 and CCL4 markers [19]: > 90%

— PMC5248591 (Journal of Clinical Pharmacology, 2016)
